Activity calls are given as the source filed them. No cut-off for these calls is given here.
Experiments:
COLO 205 [1] = test: Cell cycle arrest in human COLO205 cells assessed as accumulation at S phase at 4 uM after 24 hrs by FACS analysis (reference value: 8.91%); type: functional
How it was run: (§1)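 Colo-205 cells seeded at […] per 60 mm dish and treated 24 h at 4 µM; TSA arm used TSA at 4 µM for 12 h. Cells trypsinised, fixed in ice-cold 70% ethanol 30 min at 4 °C, RNase 1 mg/mL 30 min at 37 °C, then propidium iodide/citrate/Triton stain. DNA content of 20,000 events read by flow cytometry; phase percentages from histograms.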

A549 = test: Growth inhibition of human A549 cells after 48 hrs by sulforhodamine B assay; type: functional; details: A549, 48 h
How it was run: (§2)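 Cells grown in DMEM with 10% FBS and 2 mM L-glutamine, plated at densities set by doubling time, and held 24 h before dosing. Exposure was 48 h to 0.1, 1, 10 and 100 µM in triplicate wells. Cells fixed with cold TCA (final 10%) 60 min at 4 °C and stained with 0.4% SRB 20 min. Bound dye eluted in 10 mM Tris base and read at 540 nm (690 nm reference). GI50 is the concentration giving 50% reduction in net protein gain versus control; values are the mean of three determinations.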

COLO 205 [2] = test: Cell cycle arrest in human COLO205 cells assessed as accumulation at G2/M phase at 4 uM after 24 hrs by FACS analysis (reference value: 25.92%); type: functional; how it was run: as §1
COLO 205 [3] = test: Cytotoxicity against human COLO205 cells at 8 uM after 24 hrs by MTT assay; type: functional, cell-based
How it was run: (§3)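 Colo-205 cells plated at 10,000 per well, left overnight, then exposed 24 h at 2, 4 or 8 µM. MTT added for 2 h at 37 °C, formazan dissolved in extraction buffer, and optical density read at 570 nm against untreated cells.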

A2780 = test: Growth inhibition of human A2780 cells after 48 hrs by sulforhodamine B assay; type: functional; details: A2780, 48 h; how it was run: as §2
COLO 205 [4] = test: Cell cycle arrest in human COLO205 cells assessed as accumulation at G1 phase at 4 uM after 24 hrs by FACS analysis (reference value: 60.89%); type: functional; how it was run: as §1
ZR-75-1 = test: Growth inhibition of human ZR-75-1 cells after 48 hrs by sulforhodamine B assay; type: functional; details: ZR-75-1, 48 h; how it was run: as §2
COLO 205 [5] = test: Cytotoxicity against human COLO205 cells at 2 uM after 24 hrs by MTT assay; type: functional, cell-based; how it was run: as §3
COLO 205 [6] = test: Cell cycle arrest in human COLO205 cells assessed as accumulation at G0 phase at 4 uM after 24 hrs by FACS analysis (reference value: 4.29%); type: functional; how it was run: as §1
COLO 205 [7] = test: Growth inhibition of human COLO205 cells after 48 hrs by sulforhodamine B assay; type: functional; details: COLO 205, 48 h; how it was run: as §2
KB = test: Growth inhibition of human KB cells after 48 hrs by sulforhodamine B assay; type: functional; how it was run: as §2
MCF7 = test: Growth inhibition of human MCF7 cells after 48 hrs by sulforhodamine B assay; type: functional; details: MCF7, 48 h; how it was run: as §2
COLO 205 [8] = test: Cytotoxicity against human COLO205 cells at 4 uM after 24 hrs by MTT assay; type: functional, cell-based; how it was run: as §3
[9] = Growth inhibition of human DWD cells after 48 hrs by sulforhodamine B assay; type: functional; how it was run: as §2
HOP-62 = test: Growth inhibition of human HOP62 cells after 48 hrs by sulforhodamine B assay; type: functional; details: HOP-62, 48 h; how it was run: as §2
COLO 205 [10] = test: Induction of apoptosis in human COLO205 cells assessed as down regulation of Bcl-2 at 4 uM after 24 hrs by ELISA; type: functional, cell-based
How it was run: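 Colo-205 cells treated 24 h at 4 µM, with etoposide and camptothecin as controls. Lysates added to Bcl2-antibody-coated wells, followed by a biotin-conjugated anti-human Bcl2 monoclonal antibody, in a Bcl2 ELISA.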

COLO 205 [11] = test: Up-regulation of topoisomerase 2alpha in human COLO205 cells at 4 uM after 24 hrs by Western blotting analysis in presence of HDAC inhibitor, trichostatin A; type: functional, cell-based
How it was run: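 Colo-205 cells exposed 24 h to test agent plus TSA, each at 4 µM. Western blot of lysates probed for topo-IIα, with β-actin as loading control.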

Structure (SMILES): COc1cc([C@@H]2c3cc4c(cc3[C@@H](NS(=O)(=O)c3ccc(Br)s3)[C@H]3COC(=O)[C@H]23)OCO4)cc(OC)c1OC
- Percentage of cells in S phase (COLO 205 [1]): 16.51%
- GI50 (A549): 0.12 µM
- Percentage of cells in G2/M phase (COLO 205 [2]): 37.78%
- Activity (COLO 205 [3]): Active
- GI50 (A2780): 0.06 µM
- Activity (COLO 205 [4]): 34.67%
- GI50 (ZR-75-1): 0.18 µM
- Activity (COLO 205 [5]): Active
- Activity (COLO 205 [6]): 11.04%
- GI50 (COLO 205 [7]): 0.04 µM
- GI50 (KB): 0.04 µM
- GI50 (MCF7): 0.13 µM
- Activity (COLO 205 [8]): Active
- GI50 [9]: 0.05 µM
- GI50 (HOP-62): 0.04 µM

Structure (SMILES): CC[C@@]1(O)C(=O)OCc2c1cc1n(c2=O)Cc2cc3ccccc3nc2-1
- Activity (COLO 205 [10]): Active
- Activity (COLO 205 [11]): inactive

Structure (SMILES): COc1cc([C@@H]2c3cc4c(cc3[C@@H](NC(=O)c3ccc(NS(=O)(=O)c5cccc6cccnc56)cc3)[C@H]3COC(=O)[C@H]23)OCO4)cc(OC)c1OC
- GI50 (A549): 2.51 µM
- GI50 (A2780): 2.42 µM
- GI50 (COLO 205 [7]): 2.31 µM
- GI50 (MCF7): 2.9 µM
- GI50 [9]: 0.14 µM
- GI50 (HOP-62): 2.61 µM

Structure (SMILES): COc1cc([C@@H]2c3cc4c(cc3[C@@H](NS(=O)(=O)c3ccc(-c5ccccc5)cc3)[C@H]3COC(=O)[C@H]23)OCO4)cc(OC)c1OC
- GI50 (A549): 2 µM
- GI50 (A2780): 2.11 µM
- GI50 (ZR-75-1): 2.3 µM
- GI50 (COLO 205 [7]): 2.71 µM
- GI50 (MCF7): 2.61 µM
- GI50 [9]: 2.21 µM
- GI50 (HOP-62): 2.01 µM

Structure (SMILES): COc1cccc2c1C(=O)c1c(O)c3c(c(O)c1C2=O)C[C@@](O)(C(=O)CO)C[C@@H]3O[C@H]1C[C@H](N)[C@H](O)[C@H](C)O1 [DOXORUBICIN]
- GI50 (A2780): 0.16 µM
- GI50 (COLO 205 [7]): 0.14 µM
- GI50 (KB): 0.17 µM
- GI50 (MCF7): 0.17 µM
- GI50 [9]: 0.1 µM
- GI50 (HOP-62): 0.14 µM

Structure (SMILES): COc1cc([C@@H]2c3cc4c(cc3[C@@H](NS(=O)(=O)c3cccc5ccccc35)[C@H]3COC(=O)[C@H]23)OCO4)cc(OC)c1OC
- GI50 (A549): 0.16 µM
- GI50 (A2780): 1.91 µM
- GI50 (ZR-75-1): 2.1 µM
- GI50 (COLO 205 [7]): 2.1 µM
- GI50 (KB): 2.3 µM
- GI50 (MCF7): 0.09 µM
- GI50 [9]: 2 µM
- GI50 (HOP-62): 2.4 µM

Structure (SMILES): COc1cc([C@@H]2c3cc4c(cc3[C@@H](NC(=O)c3ccc(NS(=O)(=O)c5ccc(-c6ccccc6)cc5)cc3)[C@H]3COC(=O)[C@H]23)OCO4)cc(OC)c1OC
- GI50 (A2780): 2.51 µM
- GI50 (ZR-75-1): 2.11 µM
- GI50 (COLO 205 [7]): 2.8 µM
- GI50 (KB): 2.5 µM
- GI50 (MCF7): 2.3 µM
- GI50 [9]: 2.88 µM

Structure (SMILES): COc1cc([C@@H]2c3cc4c(cc3[C@@H](NS(=O)(=O)c3ccc(Oc5ccccc5)cc3)[C@H]3COC(=O)[C@H]23)OCO4)cc(OC)c1OC
- GI50 (A549): 2.11 µM
- GI50 (A2780): 2.4 µM
- GI50 (ZR-75-1): 2.31 µM
- GI50 (KB): 2.31 µM
- GI50 (MCF7): 2.21 µM
- GI50 [9]: 2.91 µM

Structure (SMILES): COc1ccc(S(=O)(=O)Nc2ccc(C(=O)N[C@@H]3c4cc5c(cc4[C@@H](c4cc(OC)c(OC)c(OC)c4)[C@H]4C(=O)OC[C@@H]43)OCO5)cc2)cc1
- GI50 (ZR-75-1): 2.12 µM
- GI50 (COLO 205 [7]): 2.51 µM
- GI50 (MCF7): 0.16 µM
- GI50 [9]: 2.02 µM
- GI50 (HOP-62): 2.71 µM

Structure (SMILES): COc1cc([C@@H]2c3cc4c(cc3[C@@H](NS(=O)(=O)c3cccc5nsnc35)[C@H]3COC(=O)[C@H]23)OCO4)cc(OC)c1OC
- GI50 (A549): 2.71 µM
- GI50 (A2780): 2.31 µM
- GI50 (ZR-75-1): 2.51 µM
- GI50 (MCF7): 2.21 µM
- GI50 (HOP-62): 2.21 µM

Structure (SMILES): COc1cc([C@@H]2c3cc4c(cc3[C@@H](NC(=O)c3ccc(NS(=O)(=O)c5ccc(Oc6ccccc6)cc5)cc3)[C@H]3COC(=O)[C@H]23)OCO4)cc(OC)c1OC
- GI50 (A549): 2.7 µM
- GI50 (ZR-75-1): 2.9 µM
- GI50 (KB): 2.01 µM
- GI50 [9]: 2.1 µM
- GI50 (HOP-62): 2 µM

Structure (SMILES): COc1cc([C@@H]2c3cc4c(cc3[C@@H](NC(=O)c3ccc(NS(=O)(=O)c5cccc6nsnc56)cc3)[C@H]3COC(=O)[C@H]23)OCO4)cc(OC)c1OC
- GI50 (A2780): 2.11 µM
- GI50 (ZR-75-1): 2.23 µM
- GI50 (MCF7): 0.17 µM
- GI50 [9]: 2.8 µM
- GI50 (HOP-62): 2.91 µM

Structure (SMILES): COc1cc([C@@H]2c3cc4c(cc3[C@@H](NC(=O)c3ccc(NS(=O)(=O)c5ccc(Br)s5)cc3)[C@H]3COC(=O)[C@H]23)OCO4)cc(OC)c1OC
- GI50 (A2780): 2.11 µM
- GI50 (ZR-75-1): 2.9 µM
- GI50 (MCF7): 2.71 µM
- GI50 [9]: 2.5 µM
- GI50 (HOP-62): 2.01 µM

Structure (SMILES): COc1cc([C@@H]2c3cc4c(cc3[C@@H](NS(=O)(=O)c3ccc(S(=O)(=O)c5ccccc5)s3)[C@H]3COC(=O)[C@H]23)OCO4)cc(OC)c1OC
- GI50 (A2780): 2.3 µM
- GI50 (ZR-75-1): 2.11 µM
- GI50 (KB): 2.11 µM
- GI50 (MCF7): 0.14 µM
- GI50 [9]: 2.61 µM

Structure (SMILES): COc1cc([C@@H]2c3cc4c(cc3[C@@H](NS(=O)(=O)c3sc(NC(C)=O)nc3C)[C@H]3COC(=O)[C@H]23)OCO4)cc(OC)c1OC
- GI50 (A549): 0.12 µM
- GI50 (A2780): 0.15 µM
- GI50 (ZR-75-1): 0.17 µM
- GI50 (COLO 205 [7]): 0.11 µM
- GI50 (KB): 0.17 µM
- GI50 (MCF7): 0.15 µM
- GI50 [9]: 0.14 µM
- GI50 (HOP-62): 0.16 µM

Structure (SMILES): COc1cc([C@@H]2c3cc4c(cc3[C@@H](NS(=O)(=O)c3cc(Cl)sc3Cl)[C@H]3COC(=O)[C@H]23)OCO4)cc(OC)c1OC
- GI50 (A549): 0.14 µM
- GI50 (A2780): 0.16 µM
- GI50 (ZR-75-1): 2.5 µM
- GI50 (COLO 205 [7]): 0.15 µM
- GI50 (KB): 2.1 µM
- GI50 (MCF7): 0.11 µM
- GI50 [9]: 0.15 µM
- GI50 (HOP-62): 2 µM

Structure (SMILES): COc1cc([C@@H]2c3cc4c(cc3[C@@H](NC(=O)c3ccc(NS(=O)(=O)c5cccc6ccccc56)cc3)[C@H]3COC(=O)[C@H]23)OCO4)cc(OC)c1OC
- GI50 (A549): 2.6 µM
- GI50 (A2780): 2 µM
- GI50 (ZR-75-1): 2.81 µM
- GI50 (COLO 205 [7]): 2.12 µM
- GI50 (KB): 2 µM
- GI50 (MCF7): 2.32 µM
- GI50 (HOP-62): 2.22 µM

Structure (SMILES): COc1cc([C@@H]2c3cc4c(cc3[C@@H](NS(=O)(=O)c3cccc5cccnc35)[C@H]3COC(=O)[C@H]23)OCO4)cc(OC)c1OC
- Percentage of cells in S phase (COLO 205 [1]): 10.35%
- GI50 (A549): 0.04 µM
- Percentage of cells in G2/M phase (COLO 205 [2]): 28.19%
- Activity (COLO 205 [3]): Active
- GI50 (A2780): 0.08 µM
- Activity (COLO 205 [4]): 58.41%
- GI50 (ZR-75-1): 0.08 µM
- Activity (COLO 205 [5]): Active
- Activity (COLO 205 [6]): 3.06%
- GI50 (COLO 205 [7]): 0.04 µM
- GI50 (KB): 0.06 µM
- GI50 (MCF7): 0.12 µM
- Activity (COLO 205 [8]): Active
- GI50 [9]: 0.17 µM
- GI50 (HOP-62): 0.06 µM
